These results are taken from ChEMBL document CHEMBL1157755 (Bioorg Med Chem Lett, 2010).

By EC50 is commonly meant the concentration that produces a half-maximal response. The term Emax denotes the size of the effect at its maximum, as opposed to the concentration needed.

The target of assay [1] is T1, Histamine H2 receptor (Homo sapiens, UniProt P25021). The assay can be described thus: Agonist activity at GsalphaS-fused human histamine H2 receptor expressed in Sf9 cells by steady-state GTPase assay.
The target of assay [2] is T2, Histamine H2 receptor (Cavia porcellus, UniProt P47747). The assay can be described thus: Agonist activity at GsalphaS-fused guinea pig histamine H2 receptor expressed in Sf9 cells by steady-state GTPase assay.
Assay [3] deals with T2, Histamine H2 receptor. Description: Agonist activity at histamine H2 receptor in spontaneously beating guinea pig atrium. The class given is functional, tissue-based, Cardiac atrium.
The target of assay [4] is Histamine H2 receptor (Cavia porcellus) (UniProt P47747). Description: Agonist activity at GsalphaS-fused guinea pig histamine H2 receptor expressed in Sf9 cells by steady-state GTPase assay relative to histamine.
Assay [5] has as its target T1, Histamine H2 receptor. Description: Agonist activity at GsalphaS-fused human histamine H2 receptor expressed in Sf9 cells by steady-state GTPase assay relative to histamine.
Assay [6] deals with Histamine H2 receptor (Cavia porcellus) (UniProt P47747). The assay can be described thus: Agonist activity at histamine H2 receptor in spontaneously beating guinea pig atrium assessed as increase in heart rate as relative to histamine. It is filed as functional, tissue-based. Particulars: Cardiac atrium.
Assay [7] addresses T1, Histamine H2 receptor. The assay can be described thus: Selectivity ratio of EC50 for human histamine H2 to EC50 for guinea pig histamine H2 receptor.
For assay [8], the target named is T3, Histamine H1 receptor (Homo sapiens, UniProt P35367). Description: Activity at human recombinant histamine H1 receptor expressed in Sf9 cells coexpressing RGS4 by steady-state GTPase activity assay. Put shortly:
(§1)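 Steady-state GTPase activity was measured in Sf9 insect cell membranes. hH1R was co-expressed with RGS4; hH3R with Galphai2, Gbeta1gamma2 and RGS4; and hH4R-GAIP fusion protein with Galphai2 and Gbeta1gamma2. Agonist pEC50 or antagonist pKB was determined. Values are means of two to three experiments, each in duplicate.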

In assay [9] the target is T4, Histamine H4 receptor (Homo sapiens, UniProt Q9H3N8). Description: Activity at human recombinant GAIP-fused histamine H4 receptor expressed in Sf9 cells coexpressing Galphai, Gbeta1gamma2 by steady-state GTPase activity assay. In a few lines: as §1
The target of assay [10] is T3, Histamine H1 receptor. The assay can be described thus: Activity at human recombinant histamine H1 receptor expressed in Sf9 cells coexpressing RGS4 by steady-state GTPase activity assay relative to histamine. Put shortly:
(§2)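 Steady-state GTPase activity was measured in Sf9 insect cell membranes. hH1R was co-expressed with RGS4; hH3R with Galphai2, Gbeta1gamma2 and RGS4; and hH4R-GAIP fusion protein with Galphai2 and Gbeta1gamma2. Agonist pEC50 or antagonist pKB was determined. […] Values are means of two to three experiments, each in duplicate.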

The target of assay [11] is T4, Histamine H4 receptor. Description: Activity at human recombinant GAIP-fused histamine H4 receptor expressed in Sf9 cells coexpressing Galphai, Gbeta1gamma2 by steady-state GTPase activity assay relative to histamine. Put shortly: as §2

T1 sequence (P25021 whole entry, the tested form may be a part): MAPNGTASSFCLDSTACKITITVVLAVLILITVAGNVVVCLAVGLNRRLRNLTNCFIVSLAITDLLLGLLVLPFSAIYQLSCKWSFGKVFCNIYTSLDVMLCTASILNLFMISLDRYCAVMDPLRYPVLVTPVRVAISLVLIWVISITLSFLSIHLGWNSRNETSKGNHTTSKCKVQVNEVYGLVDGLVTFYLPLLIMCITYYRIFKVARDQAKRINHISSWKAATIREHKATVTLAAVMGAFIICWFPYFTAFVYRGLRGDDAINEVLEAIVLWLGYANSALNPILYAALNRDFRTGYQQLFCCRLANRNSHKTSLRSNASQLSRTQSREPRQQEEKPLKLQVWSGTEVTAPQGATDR
T4 sequence (Q9H3N8 whole entry, the tested form may be a part): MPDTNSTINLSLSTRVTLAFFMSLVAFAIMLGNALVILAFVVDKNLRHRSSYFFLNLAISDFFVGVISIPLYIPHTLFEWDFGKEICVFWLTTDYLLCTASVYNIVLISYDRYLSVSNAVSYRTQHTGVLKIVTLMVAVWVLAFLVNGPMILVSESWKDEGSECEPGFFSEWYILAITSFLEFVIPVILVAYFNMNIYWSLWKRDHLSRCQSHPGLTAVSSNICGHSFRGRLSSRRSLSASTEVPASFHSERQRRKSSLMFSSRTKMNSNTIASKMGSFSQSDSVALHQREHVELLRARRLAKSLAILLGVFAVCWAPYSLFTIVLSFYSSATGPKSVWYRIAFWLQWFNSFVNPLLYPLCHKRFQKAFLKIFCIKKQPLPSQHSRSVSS
T3 sequence (P35367 whole entry, the tested form may be a part): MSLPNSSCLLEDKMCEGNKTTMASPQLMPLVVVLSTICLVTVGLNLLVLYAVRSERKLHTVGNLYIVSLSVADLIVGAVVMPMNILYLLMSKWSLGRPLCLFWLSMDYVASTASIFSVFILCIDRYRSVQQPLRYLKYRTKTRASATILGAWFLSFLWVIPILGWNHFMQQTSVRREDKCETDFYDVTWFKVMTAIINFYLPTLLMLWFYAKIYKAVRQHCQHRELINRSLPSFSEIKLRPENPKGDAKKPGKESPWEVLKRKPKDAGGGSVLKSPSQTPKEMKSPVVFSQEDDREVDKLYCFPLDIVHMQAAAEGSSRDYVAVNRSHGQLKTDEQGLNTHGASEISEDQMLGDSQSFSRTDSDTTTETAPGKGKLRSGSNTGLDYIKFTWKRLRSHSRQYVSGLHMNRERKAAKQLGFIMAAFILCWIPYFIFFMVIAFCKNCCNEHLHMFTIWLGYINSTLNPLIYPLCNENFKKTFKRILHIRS
T2 sequence (P47747 whole entry, the tested form may be a part): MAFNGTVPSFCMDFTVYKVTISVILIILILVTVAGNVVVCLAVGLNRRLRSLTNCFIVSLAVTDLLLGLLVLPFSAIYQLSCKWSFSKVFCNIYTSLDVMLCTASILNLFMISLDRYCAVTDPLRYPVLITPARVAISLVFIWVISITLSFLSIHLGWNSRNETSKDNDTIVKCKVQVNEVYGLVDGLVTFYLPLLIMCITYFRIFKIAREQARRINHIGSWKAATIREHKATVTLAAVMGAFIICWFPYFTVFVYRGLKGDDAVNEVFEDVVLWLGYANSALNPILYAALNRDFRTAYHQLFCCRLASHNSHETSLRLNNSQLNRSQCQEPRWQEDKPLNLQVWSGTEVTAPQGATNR
Histamine H2 receptor (Cavia porcellus), sequence (P47747 whole entry, the tested form may be a part): as above

As to `Cc1nc(N)sc1CCCN=C(N)NC(=O)C[C@@H](C)C1CCCCC1`, the values for the EC50 in [1], in [2] and in assay [3] were 20.4 nM, 13.2 nM and 57.5 nM, respectively.

Turning to `Cc1nc(N)sc1CCCNC(=N)NC(=O)C[C@@H](C)C1CCCCC1`, the Emax in [4] was 80%; in assay [5] it was 62%; in [6] it was 80%. Besides, the Ratio EC50 in [7] is 1.53.

Consider `Cc1nc(N)sc1CCCN=C(N)NC(=O)C[C@@H](C)c1ccccc1`, for which the half-maximal effective concentration (EC50) in [1] was 53.7 nM; in assay [2] it was 17 nM; in assay [3], 102 nM.

As for `C[C@@H](CC(=O)NC(N)=NCCCc1cnc[nH]1)C1CCCCC1`, the EC50 in [1] is 6.46 nM; in assay [2], 7.76 nM; in [8] it was 66.1 nM; in assay [9] it was 4.57 nM; in assay [3] it was 33.1 nM.

Take `Cc1nc(N)sc1CCCNC(=N)NC(=O)C[C@H](C)c1ccccc1`: the values for the EC50 in assay [1], in [2] and in assay [3] were 28.2 nM, 7.76 nM and 39.8 nM, respectively. Moreover, the maximal effect (Emax) in [4] is 99%; in assay [5], 87%; in assay [6], 87%. The Ratio EC50 in assay [7] amounted to 3.6.

Take `Cc1nc(N)sc1CCCNC(=N)NC(=O)C[C@H](C)C1CCCCC1`: the maximal response (Emax) was 90% in [4], 71% in assay [5] and 78% in assay [6]. Moreover, the Ratio EC50 in assay [7] stood at 2.05.

Take `C[C@H](CC(=O)NC(N)=NCCCc1cnc[nH]1)C1CCCCC1`: the EC50 in assay [1] is 18.6 nM; in assay [2], 19.1 nM; in [8] it was 89.1 nM; in assay [9] it was 8.32 nM; in [3], 102 nM.

On to `C[C@H](CC(=O)NC(=N)NCCCc1c[nH]cn1)c1ccccc1`, for which the Emax in [4] amounted to 101%; in assay [5], 101%; in [10] it was 34%; in assay [6], 93%; in assay [11], 85%. Moreover, the Ratio EC50 in [7] was found to be 1.58.

Turning to `Cc1nc(N)sc1CCCNC(=N)NC(=O)C[C@@H](C)c1ccccc1`, the maximal response (Emax) in assay [4] was found to be 86%; in assay [5], 65%; in assay [6], 73%. In [7], the Ratio EC50 was 3.14.

`Cc1nc(N)sc1CCCN=C(N)NC(=O)C[C@H](C)C1CCCCC1`: the results for the EC50 in [1], in assay [2] and in assay [3] were 28.8 nM, 14.1 nM and 91.2 nM, respectively.

With `Cc1nc(N)sc1CCCNC(=N)NC(=O)CC(C)c1ccccc1` (racemic), the EC50 in [1] was 50.1 nM; in assay [2], 22.4 nM; in [3] it was 49 nM. Besides, the maximal response (Emax) in [4] was determined as 98%; in assay [5], 82%; in [6], 89%. Further, in [7], the Ratio EC50 is 2.22.

With `Cc1nc(N)sc1CCCNC(=N)NC(=O)CC(C)C1CCCCC1` (racemic), the concentration for a half-maximal effect (EC50) in assay [1] was 9.33 nM; in [2], 7.59 nM; in [3], 69.2 nM. For the same compound, the maximum response (Emax) came out at 82% in assay [4], 56% in [5] and 74% in assay [6]. Further, the Ratio EC50 in assay [7] was 1.24.

With `C[C@@H](CC(=O)NC(=N)NCCCc1c[nH]cn1)C1CCCCC1`, the Emax came to 93% in assay [4]; 99% in assay [5]; 51% in assay [10]; 103% in [6]; 59% in [11]. For the same compound, the Ratio EC50 in assay [7] stood at 0.84.

With `C[C@@H](CC(=O)NC(N)=NCCCc1cnc[nH]1)c1ccccc1`, the EC50 is 79.4 nM in assay [1]; 24 nM in assay [2]; 832 nM in assay [8]; 2.63 nM in assay [9]; 25.1 nM in assay [3].

With `C[C@@H](CC(=O)NC(=N)NCCCc1c[nH]cn1)c1ccccc1`, the Emax stood at 119% in assay [4]; 107% in [5]; 53% in assay [10]; 102% in assay [6]; 82% in [11]. In assay [7], the Ratio EC50 came to 3.32.

Consider `NCCc1c[nH]cn1` [HISTAMINE], for which the Emax in assay [4], in assay [5], in assay [10], in assay [6] and in [11] was 100% throughout.

As for `C[C@H](CC(=O)NC(N)=NCCCc1cnc[nH]1)c1ccccc1`, the EC50 in assay [1] was 120 nM; in assay [2], 75.9 nM; in assay [8] it was 6170 nM; in assay [9], 22.9 nM; in assay [3] it was 93.3 nM.

Consider `C[C@H](CC(=O)NC(=N)NCCCc1c[nH]cn1)C1CCCCC1`, for which the maximal response (Emax) in assay [4] is 90%; in assay [5], 85%; in assay [10], 41%; in assay [6], 82%; in assay [11], 57%. Also, the Ratio EC50 in [7] was found to be 0.98.
